Assay outcomes deposited in PubChem BioAssay by several laboratories.
Cl transport mod – modulators of human KCC2 chloride dependent transport; Q9H2X9; KCC2 cells, thallium flux FluoZin-2 fluorescence; B-score of Tl+ flux slope (higher = more flux/activation; lower = inhibition) at 10 µM; hit rate 2.2% among 190,000;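 active = thallium flux slope and its plate-corrected score both differing from the plate sample mean at a set confidence after two filtering rounds, in either direction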;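 note: slope of fluorescence scaled to starting intensity during 10 to 20 s after thallium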
NPY Y1 blocker – NPY-Y1 (human) receptor antagonism; P25929; HEK293-CNG Y1 cells, membrane potential fluorescence; NPY at EC95, then isoproterenol; inhibition, % at 3.6 µM; hit rate 1% among 200,000; AID 1040;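 active = inhibition above the campaign mean inhibition of all tested compounds plus 3 SD, cut at about 20% in these data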;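 note: 0% = DMSO wells given NPY plus isoproterenol and 100% = isoproterenol alone without NPY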
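Material: HEK293 cells with Y1 receptor plus CNG channel; times: compound incubation 1 h at room temperature, readout 45 min post-stimulation; signal: fluorescence, membrane potential probe; read-out basis: fluorescence ratio normalized to % inhibition between controls; benchmarks: full-block control isoproterenol-only wells, zero-block control NPY plus isoproterenol wells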
NPY-Y2 antag – NPY-Y2 (human) receptor antagonism; AID 793; inhibition, % at 2.7 µM; hit rate 0.99% among 140,000; NPY-Y2 expressing cells, antagonist mode; in the data active = inhibition above about 17%;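 note: 0% = vehicle with agonist challenge and 100% = reference antagonist with challenge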
NPY2 pot ag – human NPY-Y2 potentiation or agonism, primary screen | cells expressing NPY-Y2, potentiator/agonist read-out | activation, % at 3.6 µM | hit rate 0.45% among 220,000 | AID 1359; in the data active = activation above about 27%;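 note: cells stimulated with NPY near EC25 plus isoproterenol at EC100; 0% = vehicle plus submaximal agonist and 100% = vehicle plus saturating agonist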
NPY1 pot ag – potentiators or agonists of human neuropeptide Y receptor Y1; NPY-Y1 expressing cells, potentiator/agonist activation; activation, % at 3.6 µM; hit rate 0.37% among 220,000; AID 1304; in the data active = activation above about 33%, passing the limit was not always enough;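 note: cells stimulated with NPY at EC10 then isoproterenol at EC100; 0% = low agonist plus stimulus and 100% = saturating agonist plus stimulus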
Furin inhibitor – human furin inhibition; AID 463115; inhibition, % at 20 µM or 30 µM; hit rate 0.061% among 220,000; purified furin, fluorogenic substrate cleavage; in the data active = inhibition above about 25%
Target sequence (P09958 108-714 limits assumed): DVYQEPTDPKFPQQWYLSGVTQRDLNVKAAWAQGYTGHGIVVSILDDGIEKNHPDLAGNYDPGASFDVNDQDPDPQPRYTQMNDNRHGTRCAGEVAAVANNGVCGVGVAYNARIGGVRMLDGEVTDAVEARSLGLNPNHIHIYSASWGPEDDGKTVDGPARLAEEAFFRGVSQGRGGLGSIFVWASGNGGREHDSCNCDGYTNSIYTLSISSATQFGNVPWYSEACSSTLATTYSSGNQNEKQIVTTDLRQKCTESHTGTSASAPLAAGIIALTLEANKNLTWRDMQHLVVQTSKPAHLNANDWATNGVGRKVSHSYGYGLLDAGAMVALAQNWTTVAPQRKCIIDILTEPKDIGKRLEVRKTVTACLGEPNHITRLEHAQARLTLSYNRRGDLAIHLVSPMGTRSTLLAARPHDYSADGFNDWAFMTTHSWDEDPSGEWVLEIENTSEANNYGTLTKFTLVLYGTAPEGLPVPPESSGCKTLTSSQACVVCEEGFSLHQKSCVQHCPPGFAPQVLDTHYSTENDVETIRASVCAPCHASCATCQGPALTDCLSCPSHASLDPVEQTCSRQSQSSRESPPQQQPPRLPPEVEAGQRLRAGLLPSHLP
NPY1 antag ctr – counter-screen for NPY-Y2 antagonists: human NPY-Y1 antagonism. AID 1256. inhibition, % at 3.6 µM. cell-based NPY-Y1 antagonism counterscreen. hit rate 19% among 710. shares compounds with NPY-Y2 antag; in the data active = inhibition above about 20%;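 note: cells challenged with NPY then isoproterenol with cAMP sensed through a CNG channel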
NPY2 antag conf – confirmation of human neuropeptide Y receptor Y2 antagonists | HEK293 NPY-Y2 CNG channel, membrane potential fluorescence | shares compounds with NPY-Y2 antag | hit rate 32% among 710 | AID 1257 | inhibition, % at 2.8 µM;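 active = mean inhibition of triplicate wells above the hit cutoff set in the primary screen, cut at about 17% in these data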;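 note: 0% = DMSO with NPY challenge and 100% = BIIE0246 high control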
Starred values were filed as active, the others as inactive; i = inactive; x = not tested or not shown. Rows were chosen to be rich in hits. Some 3.7% of all compounds tested hit in one or more screens of this group.

SMILES | Cl transport mod | NPY Y1 blocker | NPY-Y2 antag | NPY2 pot ag | NPY1 pot ag | Furin inhibitor | NPY1 antag ctr | NPY2 antag conf
CN(C)CCCN(C(=O)c1ccc(S(=O)(=O)N(C)C)cc1)c1nc2cc3c(cc2s1)OCO3 | -1.94 | 11.5 | x | -3.6 | -6.3 | -19.0 | x | x
CN1C2CCC1/C(=C\c1ccccc1F)C(=O)/C2=C/c1ccccc1F | 0.363 | 2.8 | 1.3 | 4.6 | 11.4 | -31.5 | x | x
CCn1c(N)[n+](CC(=O)Nc2ccc(SC(F)F)cc2)c2ccccc21 | 0.771 | x | x | 11.2 | 3.2 | -21.9 | x | x
C=CCn1c(SCc2ccccc2)nc2scc(-c3ccc(C)o3)c2c1=O | 0.128 | -4.5 | 3.5 | -8.7 | 1.8 | -13.3 | x | x
Brc1cccc(-c2nnc(-c3ccccc3)o2)c1 | -0.926 | 19.8 | 17.9* | -3.2 | -28.5 | -16.5 | 13.7 | 13.2
CCN1C(=O)N(CC)C2C1N(CO)C(=O)N2CO (configuration not stated) | -0.188 | 3.8 | x | 4.3 | 7.8 | -22.7 | x | x
CC(C)NC(=O)CSc1nc2ccccc2n1-c1ccccc1 | -0.327 | 1.9 | 4.4 | 22.3 | -5.1 | -16.1 | x | x
CN(C)CCCNS(=O)(=O)c1ccc(N2CCC(c3ccc(Cl)cc3)=N2)cc1 | x | -0.5 | 17.7* | 7.4 | 2.7 | -87.3 | 5.8 | 14.2
Cc1c(-c2ccccc2)[n+](=O)c2c(n1[O-])CCCC2 | 0.396 | x | x | -7.9 | 2.6 | -22.6 | x | x
O=C(NCc1ccccn1)c1cc(-c2ccc(Cl)cc2)nc2ccccc12 | x | 11.7 | 26.8* | 8.3 | -30.1 | -14.4 | 4.0 | 4.3
O=C(NC(Nc1nc2ccc([N+](=O)[O-])cc2s1)(C(F)(F)F)C(F)(F)F)c1cccnc1 | -0.355 | 16.4 | 17.8* | 33.2* | 48.5* | -11.3 | 19.0 | 6.4
O=C(OCCN1C(=O)c2cccc3c(N4CCOCC4)ccc(c23)C1=O)c1cccc(Cl)c1 | i | 1.7 | 20.4* | 0.8 | 5.9 | 8.3 | 29.1* | 40.3*
COc1ccc(Cc2nnc(SCC(=O)N3CCCCC3)o2)cc1 | x | 3.5 | x | -12.4 | 4.7 | -28.7 | x | x
Cc1ccc(C(=O)c2c(C)oc3c2C(=O)C(=O)c2ccccc2-3)cc1 | -0.723 | 20.1 | 5.0 | -2.7 | -9.4 | 5.5 | x | x
Cc1[nH]c2ccccc2c1C(=O)COC(=O)c1c(-c2c(F)cccc2Cl)noc1C | 0.333 | 2.7 | -4.1 | 11.5 | 17.7 | -6.2 | x | x
O=C(NC(Nc1nc2ccc([N+](=O)[O-])cc2s1)(C(F)(F)F)C(F)(F)F)c1ccccc1Cl | 0.81 | 12.4 | 24.2* | 83.1* | 55.0* | -9.4 | 19.1 | 11.1
COCC(=O)Nc1nnc(Cc2ccc(OC)c(OC)c2)s1 | x | 0.9 | -2.5 | 11.6 | 0.2 | -15.0 | x | x
COc1ccc(-n2c(C)cc(C(=O)CN3C(=O)c4ccccc4C3=O)c2C)cc1 | -0.55 | 6.8 | 3.8 | 9.6 | 7.9 | -22.5 | x | x
CC(C)(C)NCc1cc(Br)ccc1OCc1cccs1 | -0.218 | 16.2 | 20.2* | 28.6 | 17.8 | -21.0 | 5.4 | 4.4
Clc1ccc(OCCSc2nnnn2C2CCCCC2)cc1 | -0.341 | 15.5 | 22.1* | 0.6 | -11.2 | -19.9 | 16.9 | 21.4*
COc1ccc(Cn2nnnc2C(c2cccs2)N2CCN(c3ccccc3)CC2)cc1 (configuration not stated) | -0.959 | 12.2 | 18.7* | -7.8 | -12.2 | -21.0 | 12.8 | 6.8
O=C(Nc1ccccc1)c1ccc(S(=O)(=O)NCc2ccco2)cc1 | x | -2.1 | 2.3 | 8.2 | -3.9 | -16.8 | x | x
NC(=O)c1cc(N=Nc2c(N)[nH]n(-c3c(Cl)cc(Cl)cc3Cl)c2=O)ccc1Cl | 2.46 | 2.1 | x | 6.6 | -0.9 | -19.8 | x | x
COc1ccccc1N1CCN(C(=O)CCCn2nc(C)c([N+](=O)[O-])c2C)CC1 | -1.16 | 1.7 | x | 9.2 | 2.0 | -18.3 | x | x
CCN1CCN(C(=O)c2ccc(N3CC4CC(C3)c3cccc(=O)n3C4)c([N+](=O)[O-])c2)CC1 (configuration not stated) | 0.171 | -0.9 | x | 7.2 | 5.3 | -23.1 | x | x
Clc1ccc(-c2nnc(CSc3nnc(-c4cccs4)n3Cc3ccccc3)o2)cc1 | -1.6 | 15.0 | 25.1* | 19.1 | -12.0 | -9.8 | 23.3* | 5.2
